Measurements reported in ChEMBL document CHEMBL1151448, “Comparative antianaerobic activities of doripenem determined by MIC and time-kill analysis” (2008).

Tests used:
Type in all cases: functional
[1] = system: Finegoldia magna; test: Bactericidal activity against beta lactamase-positive Finegoldia magna isolated from intra-abdominal infection and pelvic inflammatory disease patients assessed as bacterial killing at 2 times MIC after 48 hrs by time kill analysis
Method in brief: (§1)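 Anaerobic macrodilution time-kill. Inoculum from brucella blood plates, prepared and diluted in prereduced brucella broth inside the anaerobe chamber. Final 10^6 to 10^7 CFU/ml in prereduced brucella broth with 5% laked horse blood cells, 5 μg/ml hemin and 1 μg/ml vitamin K1. […] Shaken at 35°C for 48 h. Viable counts taken at 6, 12, 24 and 48 h. 99.9% kill taken as bactericidal.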

[2] = system: Clostridioides difficile; test: Bactericidal activity against Clostridium difficile isolated from intra-abdominal infection and pelvic inflammatory disease patients assessed as bacterial killing at 2 times MIC after 48 hrs by time kill analysis
Method in brief: (§2)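 Macrodilution time-kill in prereduced brucella broth with 5% laked horse blood, hemin 5 μg/ml and vitamin K1 1 μg/ml, at final inoculum 10^6–10^7 CFU/ml. […] Viable counts were taken at 6, 12, 24 and 48 h on plates incubated 48 h anaerobically. 99.9% kill was taken as bactericidal.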

[3] = system: Prevotella buccae; test: Antimicrobial activity against beta lactamase-positive Prevotella buccae isolated from intra-abdominal infection and pelvic inflammatory disease patients after 48 hrs by agar dilution method; conditions: Segatella buccae
Method in brief: (§3)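 CLSI agar dilution on brucella blood agar supplemented with laked sheep blood, hemin and vitamin K. Inocula of about 1 × 10^5 CFU/spot were applied by Steers replicator, and plates were incubated 48 h at 35°C in an anaerobic glove box. MIC was the concentration giving marked growth reduction versus the anaerobic control plate. QC strains were included each run, and β-lactamase was detected by Cefinase disk.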

[4] = system: Peptostreptococcus anaerobius; test: Antimicrobial activity against Peptostreptococcus anaerobius isolated from intra-abdominal infection and pelvic inflammatory disease patients after 48 hrs by agar dilution method; method in brief: as §3
[5] = system: Fusobacterium nucleatum; test: Bactericidal activity against beta lactamase-positive Fusobacterium nucleatum isolated from intra-abdominal infection and pelvic inflammatory disease patients assessed as bacterial killing at 2 times MIC after 48 hrs by time kill analysis; method in brief: as §1
[6] = system: Clostridioides difficile; test: Antimicrobial activity against Clostridium difficile isolated from intra-abdominal infection and pelvic inflammatory disease patients after 48 hrs by time kill analysis
Method in brief: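 Macrodilution in prereduced brucella broth with 5% laked horse blood cells, 5 μg/ml hemin and 1 μg/ml vitamin K1. Final inoculum 10^6 to 10^7 CFU/ml, prepared inside the anaerobe chamber. Vials incubated 48 h at 35°C in a shaking water bath. MIC read by inspecting the time-kill tubes, alongside an antibiotic-free growth control.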

[7] = system: Bacteroides fragilis; test: Antimicrobial activity against beta lactamase-positive Bacteroides fragilis isolated from intra-abdominal infection and pelvic inflammatory disease patients after 48 hrs by agar dilution method; method in brief: as §3
[8] = system: Anaerococcus tetradius; test: Antimicrobial activity against Anaerococcus tetradius isolated from intra-abdominal infection and pelvic inflammatory disease patients after 48 hrs by agar dilution method; method in brief: as §3
[9] = system: Fusobacterium necrophorum; test: Antimicrobial activity against Fusobacterium necrophorum isolated from intra-abdominal infection and pelvic inflammatory disease patients after 48 hrs by agar dilution method; method in brief: as §3
[10] = system: Prevotella intermedia; test: Bactericidal activity against beta lactamase-positive Prevotella intermedia isolated from intra-abdominal infection and pelvic inflammatory disease patients assessed as bacterial killing at 2 times MIC after 48 hrs by time kill analysis; method in brief: as §1
[11] = system: Prevotella disiens; test: Antimicrobial activity against beta lactamase-positive Prevotella disiens isolated from intra-abdominal infection and pelvic inflammatory disease patients after 48 hrs by agar dilution method; method in brief: as §3
[12] = system: Bacteroides fragilis; test: Antimicrobial activity against beta lactamase-positive Bacteroides fragilis isolated from intra-abdominal infection and pelvic inflammatory disease patients after 48 hrs by time kill analysis
Method in brief: (§4)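 The MIC was read by inspecting macrodilution time-kill tubes. Vials held prereduced brucella broth with 5% laked horse blood cells, hemin 5 μg/ml and vitamin K1 1 μg/ml. Final inoculum was 10^6–10^7 CFU/ml, prepared inside the anaerobe chamber. Vials were incubated 48 h at 35°C in a shaking water bath.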

[13] = system: Clostridium perfringens; test: Bactericidal activity against Clostridium perfringens isolated from intra-abdominal infection and pelvic inflammatory disease patients assessed as bacterial killing at MIC after 24 hrs by time kill analysis
Method in brief: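 Time-kill in prereduced brucella broth with 5% laked horse blood cells, hemin and vitamin K1. […] Viable counts taken at 6, 12, 24 and 48 h, plates incubated 48 h anaerobically. Kill scored as 90%, 99% or 99.9%; 99.9% defines bactericidal.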

[14] = system: Bacteroides thetaiotaomicron; test: Bactericidal activity against beta lactamase-positive Bacteroides thetaiotaomicron isolated from intra-abdominal infection and pelvic inflammatory disease patients assessed as bacterial killing at MIC after 24 hrs by time kill analysis; method in brief: as §2
[15] = system: Prevotella corporis; test: Antimicrobial activity against beta lactamase-positive Prevotella corporis isolated from intra-abdominal infection and pelvic inflammatory disease patients after 48 hrs by agar dilution method; method in brief: as §3
[16] = system: Prevotella intermedia; test: Bactericidal activity against beta lactamase-positive Prevotella intermedia isolated from intra-abdominal infection and pelvic inflammatory disease patients assessed as bacterial killing at MIC after 24 hrs by time kill analysis; method in brief: as §1
[17] = system: Clostridium paraputrificum; test: Antimicrobial activity against Clostridium paraputrificum isolated from intra-abdominal infection and pelvic inflammatory disease patients after 48 hrs by agar dilution method; method in brief: as §3
[18] = system: Bacteroides fragilis; test: Bactericidal activity against beta lactamase-positive Bacteroides fragilis isolated from intra-abdominal infection and pelvic inflammatory disease patients assessed as bacterial killing at MIC after 24 hrs by time kill analysis; method in brief: as §2
[19] = system: Porphyromonas levii; test: Antimicrobial activity against Porphyromonas levii isolated from intra-abdominal infection and pelvic inflammatory disease patients after 48 hrs by agar dilution method; method in brief: as §3
[20] = system: Finegoldia magna; test: Antimicrobial activity against Finegoldia magna isolated from intra-abdominal infection and pelvic inflammatory disease patients after 48 hrs by agar dilution method; method in brief: as §3
[21] = system: Porphyromonas asaccharolytica; test: Antimicrobial activity against Porphyromonas asaccharolyticus isolated from intra-abdominal infection and pelvic inflammatory disease patients after 48 hrs by agar dilution method; method in brief: as §3
[22] = system: Bacteroides thetaiotaomicron; test: Bactericidal activity against beta lactamase-positive Bacteroides thetaiotaomicron isolated from intra-abdominal infection and pelvic inflammatory disease patients assessed as bacterial killing at 2 times MIC after 48 hrs by time kill analysis; method in brief: as §2
[23] = system: Bacteroides thetaiotaomicron; test: Antimicrobial activity against beta lactamase-positive Bacteroides thetaiotaomicron isolated from intra-abdominal infection and pelvic inflammatory disease patients after 48 hrs by time kill analysis; method in brief: as §4
[24] = system: Fusobacterium mortiferum; test: Antimicrobial activity against beta lactamase-positive Fusobacterium mortiferum isolated from intra-abdominal infection and pelvic inflammatory disease patients after 48 hrs by agar dilution method; method in brief: as §3
[25] = system: Finegoldia magna; test: Antimicrobial activity against beta lactamase-positive Finegoldia magna isolated from intra-abdominal infection and pelvic inflammatory disease patients after 48 hrs by time kill analysis; method in brief: as §4
[26] = system: Fusobacterium nucleatum; test: Antimicrobial activity against beta lactamase-positive Fusobacterium nucleatum isolated from intra-abdominal infection and pelvic inflammatory disease patients after 48 hrs by agar dilution method; method in brief: as §3
[27] = system: Clostridioides difficile; test: Antimicrobial activity against Clostridium difficile isolated from intra-abdominal infection and pelvic inflammatory disease patients after 48 hrs by agar dilution method; method in brief: as §3
[28] = system: Parabacteroides distasonis; test: Antimicrobial activity against beta lactamase-positive Bacteroides distasonis isolated from intra-abdominal infection and pelvic inflammatory disease patients after 48 hrs by agar dilution method; method in brief: as §3

C[C@@H](O)[C@H]1C(=O)N2C(C(=O)O)=C(S[C@@H]3CN[C@H](C(=O)Nc4cccc(C(=O)O)c4)C3)[C@H](C)[C@H]12
0.125 µg/mL: MIC50 [3] | MIC90 [3] | MIC90 [9] | MIC [17]
0.03 µg/mL: MIC50 [15] | MIC [25] | MIC90 [26]
0.5 µg/mL: MIC50 [4] | MIC [23] | MIC90 [24] | MIC [28] | MIC50 [28]
2 µg/mL: MIC90 [4] | MIC90 [7]
0.06 µg/mL: MIC [8] | MIC50 [8] | MIC50 [11] | MIC90 [15] | MIC50 [20] | MIC90 [20] | MIC [24] | MIC50 [24]
0.25 µg/mL: MIC [7] | MIC50 [7] | MIC90 [11] | MIC [12]
≤ 0.016 µg/mL: MIC [9] | MIC50 [9] | MIC [19] | MIC [21] | MIC [26] | MIC50 [26]
1 µg/mL: MIC90 [28]
90%: Activity [13] | Activity [14] | Activity [16] | Activity [18]
8 µg/mL: MIC90 [27]
4 µg/mL: MIC [6] | MIC [27] | MIC50 [27]
99%: Activity [1] | Activity [2] | Activity [5] | Activity [10] | Activity [22]

C[C@@H](O)[C@H]1C(=O)N2C(C(=O)O)=C(S[C@@H]3CN[C@H](CNS(N)(=O)=O)C3)[C@H](C)[C@H]12 [DORIPENEM]
0.06 µg/mL: MIC [3] | MIC50 [3] | MIC50 [11] | MIC90 [15] | MIC [20] | MIC50 [20] | MIC [25]
0.125 µg/mL: MIC90 [3] | MIC90 [11] | MIC90 [20]
90%: Activity [13] | Activity [14] | Activity [16] | Activity [18]
1 µg/mL: MIC [6] | MIC90 [7] | MIC90 [24] | MIC90 [28]
2 µg/mL: MIC90 [4] | MIC50 [27]
0.5 µg/mL: MIC50 [28]
4 µg/mL: MIC90 [27]
≤ 0.016 µg/mL: MIC [9] | MIC50 [9] | MIC [21] | MIC [26] | MIC50 [26]
0.25 µg/mL: MIC50 [4] | MIC50 [7] | MIC90 [9] | MIC [12] | MIC [17] | MIC [23] | MIC50 [24]
99%: Activity [1] | Activity [2] | Activity [5] | Activity [10] | Activity [22]
0.03 µg/mL: MIC50 [8] | MIC [15] | MIC50 [15] | MIC [19] | MIC90 [26]

C[C@@H](O)[C@H]1C(=O)N2C(C(=O)O)=C(SCCNC=N)C[C@H]12 [IMIPENEM ANHYDROUS]
≤ 0.016 µg/mL: MIC [9] | MIC50 [9] | MIC [19] | MIC [21]
1 µg/mL: MIC90 [4] | MIC50 [24] | MIC90 [24] | MIC90 [28]
99%: Activity [1] | Activity [2] | Activity [5] | Activity [10] | Activity [22]
0.25 µg/mL: MIC90 [7] | MIC90 [9] | MIC [23]
8 µg/mL: MIC50 [27] | MIC90 [27]
0.03 µg/mL: MIC [3] | MIC50 [3] | MIC90 [3] | MIC50 [8] | MIC [11] | MIC50 [11] | MIC50 [15] | MIC50 [26] | MIC90 [26]
0.06 µg/mL: MIC [4] | MIC50 [4] | MIC [12] | MIC90 [15] | MIC50 [20] | MIC90 [20] | MIC [25]
90%: Activity [13] | Activity [14] | Activity [16] | Activity [18]
4 µg/mL: MIC [6]
0.5 µg/mL: MIC [17] | MIC50 [28]
0.125 µg/mL: MIC50 [7] | MIC90 [11]
